Drawing on ChEMBL document CHEMBL2429859, “Inhibiting aberrant signal transducer and activator of transcription protein activation with tetrapodal, small molecule Src homology 2 domain binders: promising agents against multiple myeloma” (J Med Chem, 2013), this text covers IC50 for 59 compounds.

Bounds are passed on as bounds.

Chain of Signal transducer and activator of transcription 3 (P40763 whole entry, the tested form may be a part): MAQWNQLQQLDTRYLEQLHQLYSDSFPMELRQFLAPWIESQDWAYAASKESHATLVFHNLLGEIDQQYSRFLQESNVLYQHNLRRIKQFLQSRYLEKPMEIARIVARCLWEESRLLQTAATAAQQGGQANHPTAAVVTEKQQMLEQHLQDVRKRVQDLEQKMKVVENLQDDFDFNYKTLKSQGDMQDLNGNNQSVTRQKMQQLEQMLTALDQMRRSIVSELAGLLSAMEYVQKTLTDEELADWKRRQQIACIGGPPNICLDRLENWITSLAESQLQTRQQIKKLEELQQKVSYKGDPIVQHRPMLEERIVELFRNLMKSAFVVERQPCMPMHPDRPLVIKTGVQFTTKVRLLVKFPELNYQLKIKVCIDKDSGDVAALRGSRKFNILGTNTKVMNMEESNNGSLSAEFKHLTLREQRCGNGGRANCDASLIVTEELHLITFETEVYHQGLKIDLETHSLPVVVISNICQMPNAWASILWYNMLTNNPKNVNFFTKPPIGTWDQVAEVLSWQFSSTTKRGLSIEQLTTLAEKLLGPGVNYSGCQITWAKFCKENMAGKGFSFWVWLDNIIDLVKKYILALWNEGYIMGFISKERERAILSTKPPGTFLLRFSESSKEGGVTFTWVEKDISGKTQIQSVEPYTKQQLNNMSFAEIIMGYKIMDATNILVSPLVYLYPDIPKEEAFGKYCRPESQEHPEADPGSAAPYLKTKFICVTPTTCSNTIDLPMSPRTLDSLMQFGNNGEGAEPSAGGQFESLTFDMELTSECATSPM

This experiment deals with Signal transducer and activator of transcription 3 (Homo sapiens, UniProt P40763). The experiment can be described thus: Competitive binding affinity to Stat3 SH2 domain (unknown origin) using 5-FAM-GpYLPQTV-NH2 as probe assessed as phosphopetide complex formation after 30 mins by fluorescence polarization assay. An outline of the steps:
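Fluorescence polarization. Recombinant STAT protein was incubated with the 5-FAM-GpYLPQTV-NH2 peptide probe and inhibitor for 30 min. Polarized fluorescence was plotted against inhibitor concentration, and IC50 was obtained by fitting a dose-response curve.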
The IC50 is the point on the concentration scale where inhibition reaches its midpoint. For the compound `Cc1ccc(CN(CC(=O)N(Cc2ccc(C3CCCCC3)cc2)c2ccc(C(=O)O)c(O)c2)S(=O)(=O)c2c(F)c(F)c(F)c(F)c2F)cc1`, the IC50 was 14.4 µM.
On to `Cc1ccc(CN(CC(=O)N(Cc2ccc(C3CCCCC3)cc2)c2ccc(C(=O)O)c(O)c2)S(=O)(=O)c2ccc(C)cc2)cc1`, for which the 50% inhibitory concentration (IC50) was greater than 50 µM.
`Cc1ccc(S(=O)(=O)N(CC(=O)N(Cc2ccc(C3CCCCC3)cc2)c2ccc(C(=O)O)c(O)c2)Cc2ccc(OC(F)(F)F)cc2)cc1`: the IC50 was determined as 11.8 µM.
For `O=C(O)c1ccc(N(Cc2ccc(C3CCCCC3)cc2)C(=O)CN(Cc2c(F)c(F)cc(F)c2F)S(=O)(=O)c2c(F)c(F)c(F)c(F)c2F)cc1O`, the half-maximal inhibitory concentration (IC50) is 16.6 µM.
As to `Cc1ccc(S(=O)(=O)N(CC(=O)N(Cc2ccc(C3CCCCC3)cc2)c2ccc(C(=O)O)c(O)c2)Cc2ccc(C#N)cc2)cc1`, the IC50 stood at 8.6 µM.
For `Cc1ccc(S(=O)(=O)N(CC(=O)N(Cc2ccc(C3CCCCC3)cc2)c2ccc(C(=O)O)c(O)c2)Cc2cccc(N)c2)cc1`, the half-maximal inhibitory concentration (IC50) worked out at 12.4 µM.
As to `N#Cc1cccc(CN(CC(=O)N(Cc2ccc(C3CCCCC3)cc2)c2ccc(C(=O)O)c(O)c2)S(=O)(=O)c2c(F)c(F)c(F)c(F)c2F)c1`, the half-maximal inhibitory concentration (IC50) came out at 19.8 µM.
As for `Cc1ccc(S(=O)(=O)N(CC(N)=O)CC(=O)N(Cc2ccc(C3CCCCC3)cc2)c2ccc(C(=O)O)c(O)c2)cc1`, the IC50 was greater than 50 µM.
In the case of `C=CCN(CC(=O)N(Cc1ccc(C2CCCCC2)cc1)c1ccc(C(=O)O)c(O)c1)S(=O)(=O)c1ccc(C)cc1`, the IC50 was greater than 50 µM.
In the case of `O=C(O)c1ccc(N(Cc2ccc(C3CCCCC3)cc2)C(=O)CN(Cc2ccccc2Cl)S(=O)(=O)c2c(F)c(F)c(F)c(F)c2F)cc1O`, the IC50 is 11 µM.
For `Cc1ccc(S(=O)(=O)N(CC(=O)N(Cc2ccc(C3CCCCC3)cc2)c2ccc(C(=O)O)c(O)c2)Cc2cccc(OC(F)(F)F)c2)cc1`, the half-inhibitory concentration (IC50) was 8 µM.
On to `Cc1ccc(S(=O)(=O)N(CC(=O)N(Cc2ccc(C3CCCCC3)cc2)c2ccc(C(=O)O)c(O)c2)Cc2ccc(N)cc2)cc1`, for which the half-maximal inhibitory concentration (IC50) was 20.8 µM.
As to `Cc1ccc(S(=O)(=O)N(CC(=O)N(Cc2ccc(C3CCCCC3)cc2)c2ccc(C(=O)O)c(O)c2)Cc2cccc(Cl)c2)cc1`, the IC50 amounted to 6 µM.
On to `O=C(O)c1ccc(N(Cc2ccc(C3CCCCC3)cc2)C(=O)CNS(=O)(=O)c2c(F)c(F)c(F)c(F)c2F)cc1O`, for which the IC50 was 32.4 µM.
With `CC(C)(C)OC(=O)N(CC(=O)N(Cc1ccc(C2CCCCC2)cc1)c1ccc(C(=O)O)c(O)c1)S(=O)(=O)c1c(F)c(F)c(F)c(F)c1F`, the IC50 is 27.4 µM.
With `Cc1ccc(S(=O)(=O)N(CC(=O)N(Cc2ccc(C3CCCCC3)cc2)c2ccc(C(=O)O)c(O)c2)CC(C)C)cc1`, the half-maximal inhibitory concentration (IC50) came out at 17 µM.
To `CCOC(=O)c1ccc(CN(CC(=O)N(Cc2ccc(C3CCCCC3)cc2)c2ccc(C(=O)O)c(O)c2)S(=O)(=O)c2ccc(C)cc2)cc1` belongs 7.6 µM.
On to `Cc1ccc(S(=O)(=O)N(CC(=O)N(Cc2ccc(C3CCCCC3)cc2)c2ccc(C(=O)O)c(O)c2)Cc2ccc(F)cc2C(F)(F)F)cc1`, for which the IC50 came out at 11 µM.
Regarding `Cc1cccc(CN(CC(=O)N(Cc2ccc(C3CCCCC3)cc2)c2ccc(C(=O)O)c(O)c2)S(=O)(=O)c2c(F)c(F)c(F)c(F)c2F)c1`, the half-inhibitory concentration (IC50) was 14.6 µM.
Take `N#Cc1ccc(CN(CC(=O)N(Cc2ccc(C3CCCCC3)cc2)c2ccc(C(=O)O)c(O)c2)S(=O)(=O)c2c(F)c(F)c(F)c(F)c2F)cc1`: the IC50 amounted to 9.4 µM.
Turning to `Cc1ccc(S(=O)(=O)N(CC(=O)N(Cc2ccc(C3CCCCC3)cc2)c2ccc(C(=O)O)c(O)c2)Cc2ccc3ccccc3c2)cc1`, the half-inhibitory concentration (IC50) came out at 5 µM.
As to `Cc1ccc(S(=O)(=O)N(CC(=O)N(Cc2ccc(C3CCCCC3)cc2)c2ccc(C(=O)O)c(O)c2)Cc2ccncc2)cc1`, the half-maximal inhibitory concentration (IC50) turned out to be 46.6 µM.
Consider `Cc1ccc(S(=O)(=O)N(CC(=O)N(Cc2ccc(C3CCCCC3)cc2)c2ccc(C(=O)O)c(O)c2)Cc2cccnc2)cc1`, for which the concentration for half-maximal inhibition (IC50) is greater than 50 µM.
On to `Cc1ccc(S(=O)(=O)N(CC(=O)N(Cc2ccc(C3CCCCC3)cc2)c2ccc(C(=O)O)c(O)c2)Cc2ccccc2)cc1`, for which the IC50 was determined as 14.4 µM.
Turning to `Cc1ccc(S(=O)(=O)N(CC(=O)N(Cc2ccc(C3CCCCC3)cc2)c2ccc(C(=O)O)c(O)c2)Cc2ccccc2Cl)cc1`, the half-maximal inhibitory concentration (IC50) was 15.8 µM.
As to `O=C(O)c1ccc(N(Cc2ccc(C3CCCCC3)cc2)C(=O)CN(Cc2cccc(F)c2)S(=O)(=O)c2c(F)c(F)c(F)c(F)c2F)cc1O`, the IC50 came out at 17.8 µM.
To `Cc1ccc(S(=O)(=O)N(CC(=O)N(Cc2ccc(C3CCCCC3)cc2)c2ccc(C(=O)O)c(O)c2)Cc2ccccc2F)cc1` belongs 10.6 µM.
To `Cc1ccc(S(=O)(=O)N(CC(=O)N(Cc2ccc(C3CCCCC3)cc2)c2ccc(C(=O)O)c(O)c2)Cc2ccc(SC(F)(F)F)cc2)cc1` belongs 9.6 µM; to `O=C(O)c1ccc(N(Cc2ccc(C3CCCCC3)cc2)C(=O)CN(Cc2ccc(OC(F)(F)F)cc2)S(=O)(=O)c2c(F)c(F)c(F)c(F)c2F)cc1O`, 21.6 µM.
In the case of `Cc1ccc(S(=O)(=O)N(CC(=O)N(Cc2ccc(C3CCCCC3)cc2)c2ccc(C(=O)O)c(O)c2)Cc2ccccc2OC(F)(F)F)cc1`, the IC50 stood at 7.2 µM.
Take `O=C(O)c1ccc(N(Cc2ccc(C3CCCCC3)cc2)C(=O)CN(Cc2cccc(Cl)c2)S(=O)(=O)c2c(F)c(F)c(F)c(F)c2F)cc1O`: the IC50 is 18.2 µM.
On to `Cc1ccc(S(=O)(=O)N(CC(=O)N(Cc2ccc(C3CCCCC3)cc2)c2ccc(C(=O)O)c(O)c2)Cc2ccc([N+](=O)[O-])cc2)cc1`, for which the IC50 came out at 11 µM.
Then `COC(=O)c1cccc(CN(CC(=O)N(Cc2ccc(C3CCCCC3)cc2)c2ccc(C(=O)O)c(O)c2)S(=O)(=O)c2ccc(C)cc2)c1`, with 18.4 µM.
As to `O=C(O)c1ccc(N(Cc2ccc(C3CCCCC3)cc2)C(=O)CN(Cc2ccc(Cl)cc2)S(=O)(=O)c2c(F)c(F)c(F)c(F)c2F)cc1O`, the IC50 is 13.8 µM.
On to `Cc1ccc(S(=O)(=O)N(CC(=O)N(Cc2ccc(C3CCCCC3)cc2)c2ccc(C(=O)O)c(O)c2)Cc2ccc(Cl)cc2)cc1`, for which the half-maximal inhibitory concentration (IC50) amounted to 6.2 µM.
For `Cc1ccc(S(=O)(=O)N(CC(=O)N(Cc2ccc(C3CCCCC3)cc2)c2ccc(C(=O)O)c(O)c2)Cc2ccccc2C#N)cc1`, the IC50 came out at 22.6 µM.
As to `Cc1ccc(S(=O)(=O)N(CC(=O)N(Cc2ccc(C3CCCCC3)cc2)c2ccc(C(=O)O)c(O)c2)Cc2c(F)c(F)cc(F)c2F)cc1`, the IC50 was determined as 22.8 µM.
On to `O=C(O)c1ccc(N(Cc2ccc(C3CCCCC3)cc2)C(=O)CN(Cc2c(F)cc(F)c(F)c2F)S(=O)(=O)c2c(F)c(F)c(F)c(F)c2F)cc1O`, for which the concentration for half-maximal inhibition (IC50) is 17.6 µM.
As to `Cc1ccc(S(=O)(=O)N(CC(=O)N(Cc2ccc(C3CCCCC3)cc2)c2ccc(C(=O)O)c(O)c2)Cc2cccc(C#N)c2)cc1`, the IC50 is 12.4 µM.
For the compound `COC(=O)c1cccc(CN(CC(=O)N(Cc2ccc(C3CCCCC3)cc2)c2ccc(C(=O)O)c(O)c2)S(=O)(=O)c2c(F)c(F)c(F)c(F)c2F)c1`, the concentration for half-maximal inhibition (IC50) worked out at 30.8 µM.
As for `N#Cc1ccccc1CN(CC(=O)N(Cc1ccc(C2CCCCC2)cc1)c1ccc(C(=O)O)c(O)c1)S(=O)(=O)c1c(F)c(F)c(F)c(F)c1F`, the IC50 came to 11.4 µM.
Then `O=C(O)c1ccc(N(Cc2ccc(C3CCCCC3)cc2)C(=O)CN(Cc2ccc(F)cc2)S(=O)(=O)c2c(F)c(F)c(F)c(F)c2F)cc1O`, with 17.6 µM; and `Cc1ccc(S(=O)(=O)N(CC(=O)N(Cc2ccc(C3CCCCC3)cc2)c2ccc(C(=O)O)c(O)c2)Cc2ccccc2N)cc1`, with 24 µM.
As to `O=C(O)c1ccc(N(Cc2ccc(C3CCCCC3)cc2)C(=O)CN(Cc2ccccc2OC(F)(F)F)S(=O)(=O)c2c(F)c(F)c(F)c(F)c2F)cc1O`, the 50% inhibitory concentration (IC50) was determined as 10.2 µM.
Then `Cc1ccc(S(=O)(=O)N(CC(=O)N(Cc2ccc(C3CCCCC3)cc2)c2ccc(C(=O)O)c(O)c2)Cc2cccc(F)c2)cc1`, with 9 µM; and `Cc1ccc(S(=O)(=O)N(CC(=O)N(Cc2ccc(C3CCCCC3)cc2)c2ccc(C(=O)O)c(O)c2)Cc2cc(F)c(F)c(F)c2F)cc1`, with 22.2 µM.
As for `O=C(O)c1ccc(N(Cc2ccc(C3CCCCC3)cc2)C(=O)CN(Cc2cccc(OC(F)(F)F)c2)S(=O)(=O)c2c(F)c(F)c(F)c(F)c2F)cc1O`, the IC50 was determined as 17.8 µM.
In the case of `COC(=O)c1ccc(CN(CC(=O)N(Cc2ccc(C3CCCCC3)cc2)c2ccc(C(=O)O)c(O)c2)S(=O)(=O)c2ccc(C)cc2)cc1`, the IC50 was 11.6 µM.
For the compound `O=C(O)c1ccc(N(Cc2ccc(C3CCCCC3)cc2)C(=O)CN(Cc2ccccc2F)S(=O)(=O)c2c(F)c(F)c(F)c(F)c2F)cc1O`, the IC50 was 28 µM.
Then `Cc1ccc(S(=O)(=O)N(CC(=O)N(Cc2ccc(C3CCCCC3)cc2)c2ccc(C(=O)O)c(O)c2)Cc2cccc(C)c2)cc1`, with 5.2 µM; and `CCCN(CC(=O)N(Cc1ccc(C2CCCCC2)cc1)c1ccc(C(=O)O)c(O)c1)S(=O)(=O)c1ccc(C)cc1`, with 17.8 µM.
For the compound `Cc1ccc(S(=O)(=O)N(CC(=O)N(Cc2ccc(C3CCCCC3)cc2)c2ccc(C(=O)O)c(O)c2)Cc2cccc([N+](=O)[O-])c2)cc1`, the 50% inhibitory concentration (IC50) is 5 µM.
Regarding `O=C(O)c1ccc(N(Cc2ccc(C3CCCCC3)cc2)C(=O)CN(Cc2cc(F)c(F)c(F)c2F)S(=O)(=O)c2c(F)c(F)c(F)c(F)c2F)cc1O`, the IC50 is 12.4 µM.
To `COC(=O)c1ccccc1CN(CC(=O)N(Cc1ccc(C2CCCCC2)cc1)c1ccc(C(=O)O)c(O)c1)S(=O)(=O)c1c(F)c(F)c(F)c(F)c1F` belongs 17.4 µM.
For `Cc1ccc(S(=O)(=O)N(CC(=O)N(Cc2ccc(C3CCCCC3)cc2)c2ccc(C(=O)O)c(O)c2)Cc2ccccn2)cc1`, the IC50 was determined as 45.2 µM.
To `O=C(O)c1ccc(N(Cc2ccc(C3CCCCC3)cc2)C(=O)CN(Cc2ccc3ccccc3c2)S(=O)(=O)c2c(F)c(F)c(F)c(F)c2F)cc1O` belongs 21.8 µM; to `Cc1ccc(S(=O)(=O)N(CC(=O)N(Cc2ccc(C3CCCCC3)cc2)c2ccc(C(=O)O)c(O)c2)Cc2c(F)cc(F)c(F)c2F)cc1`, 15.4 µM; to `Cc1ccc(S(=O)(=O)N(CC(=O)N(Cc2ccc(C3CCCCC3)cc2)c2ccc(C(=O)O)c(O)c2)Cc2ccccc2[N+](=O)[O-])cc1`, 10 µM.
As for `Cc1ccc(S(=O)(=O)N(CC(=O)N(Cc2ccc(C3CCCCC3)cc2)c2ccc(C(=O)O)c(O)c2)Cc2ccc(F)cc2)cc1`, the 50% inhibitory concentration (IC50) stood at 7.6 µM.
